Results: ChEMBL document CHEMBL4422657, “Amino acid based prodrugs of a fosmidomycin surrogate as antimalarial and antitubercular agents” (Bioorg Med Chem, 2019)
Values after ≈ are worked out from the molar mass of the structure shown.

What was measured:
[1] = system: Plasmodium berghei; assay: Antimalarial activity against Plasmodium berghei ANKA infected in Swiss mouse assessed as parasitaemia at 50 mg/kg, ip administered once daily for 5 days measured on 4 days post infection by flow cytometry (reference value: 17.1%); format: functional
Method in brief: (§1)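 Mice infected with P. berghei GFP ANKA strain were dosed intraperitoneally once daily for 5 consecutive days, at 50 mg/kg for test compounds or 10 mg/kg for chloroquine as the reference. Parasitemia was measured in surviving animals on days 4, 7, 11 and 14 post infection by flow cytometry, using 10 μL blood in 2000 μL PBS. Percent reduction was calculated against vehicle-treated infected controls.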

[2] = system: Plasmodium berghei; assay: Antimalarial activity against Plasmodium berghei ANKA infected in Swiss mouse assessed as mean survival days at 50 mg/kg, ip administered once daily for 5 days (reference value: 11.2 day); format: functional
[3] = Toxicity in Swiss mouse infected with Plasmodium berghei ANKA assessed as change in body weight at 50 mg/kg, ip administered once daily for 5 days measured on 7 days post infection (reference value: 89%); format: organism-based; conditions: in vivo, 168 h
[4] = system: Plasmodium berghei; assay: Antimalarial activity against Plasmodium berghei ANKA infected in Swiss mouse assessed as parasitaemia at 50 mg/kg, ip administered once daily for 5 days measured on 11 days post infection by flow cytometry (reference value: 44%); format: functional; method in brief: as §1
[5] = system: Plasmodium berghei; assay: Antimalarial activity against Plasmodium berghei ANKA infected in Swiss mouse assessed as parasitaemia at 50 mg/kg, ip administered once daily for 5 days measured on 7 days post infection by flow cytometry (reference value: 19%); format: functional; method in brief: as §1
[6] = Toxicity in Swiss mouse infected with Plasmodium berghei ANKA assessed as change in body weight at 50 mg/kg, ip administered once daily for 5 days measured on 4 days post infection (reference value: 100%); format: organism-based; conditions: in vivo, 96 h
[7] = Toxicity in Swiss mouse infected with Plasmodium berghei ANKA assessed as change in body weight at 50 mg/kg, ip administered once daily for 5 days measured on 14 days post infection (reference value: 75%); format: organism-based; conditions: in vivo, 336 h
[8] = system: Plasmodium berghei; assay: Antimalarial activity against Plasmodium berghei ANKA infected in Swiss mouse assessed as suppression of parasitaemia at 50 mg/kg, ip administered once daily for […] measured on 4 days post infection by flow cytometry relative to control; format: functional
[9] = system: Plasmodium berghei; assay: Antimalarial activity against Plasmodium berghei ANKA infected in Swiss mouse assessed as parasitaemia at 50 mg/kg, ip administered once daily for 5 days measured on 14 days post infection by flow cytometry (reference value: 64.6%); format: functional
[10] = Toxicity in Swiss mouse infected with Plasmodium berghei ANKA assessed as change in body weight at 50 mg/kg, ip administered once daily for 5 days measured on 11 days post infection (reference value: 81%); format: organism-based; conditions: in vivo, 264 h
[11] = system: Plasmodium falciparum; assay: Antiplasmodial activity against chloroquine-resistant Plasmodium falciparum K1 infected in human erythrocytes measured after 72 hrs Malstat/NBT reagent based assay; format: functional, organism-based; conditions: K1, 72 h
Method in brief: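 Infected human red blood cells (1% parasitaemia, 2% haematocrit) incubated 72 h with compound, then frozen at -20 °C. Growth read by Malstat: haemolysate with Malstat reagent 15 min RT, then NBT/PES 2 h RT in dark, absorbance at 655 nm. Chloroquine positive control. IC50 reported.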

[12] = system: Mycobacterium tuberculosis; assay: Antitubercular activity against Mycobacterium tuberculosis H37Rv after 7 days by Resazurin microtitre assay; format: functional; conditions: 168 h
Method in brief: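 Resazurin microtiter assay with M. tuberculosis H37Rv in Middlebrook 7H9 + 10% OADC + 0.5% glycerol + 0.1% casitone. Two-fold dilutions, final 50 to 3.12 µM. Inoculum from LJ subculture at McFarland 1, diluted 1:10. 7 days at 37 °C, normal atmosphere, then resazurin overnight. MIC is the lowest concentration preventing the blue-to-pink change, read visually.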

[13] = system: MRC5; assay: Cytotoxicity against human MRC5 cells after 24 hrs by resazurin dye based assay; format: cell-based; conditions: MRC5, 24 h
Method in brief: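 MRC-5 human lung fibroblasts were grown in DMEM with 10% heat-inactivated FCS at 37 °C, 5% CO2. Cells were seeded at 4 x 10^4 per well and allowed to recover for at least 24 h, then exposed for 24 h to a two-fold dilution series (128 to 0.5 µM final). Cells were PBS-washed and incubated with resazurin for 3 h, and fluorescence was read at 560/590 nm. Tamoxifen served as positive control.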

[14] = system: Mycobacterium tuberculosis; assay: Antitubercular activity against Mycobacterium tuberculosis H37Rv ATCC 27294 after 1 to 2 weeks; format: functional
[15] = Toxicity in Swiss mouse infected with Plasmodium berghei ANKA assessed as change in body weight at 10 mg/kg, ip administered once daily for 5 days measured on 4 days post infection (reference value: 100%); format: organism-based; conditions: in vivo, 96 h
[16] = system: Plasmodium berghei; assay: Antimalarial activity against Plasmodium berghei ANKA infected in Swiss mouse assessed as mean survival days at 10 mg/kg, ip administered once daily for 5 days (reference value: 11.2 day); format: functional
[17] = system: Plasmodium berghei; assay: Antimalarial activity against Plasmodium berghei ANKA infected in Swiss mouse assessed as parasitaemia at 10 mg/kg, ip administered once daily for 5 days measured on 4 days post infection by flow cytometry (reference value: 17.1%); format: functional; method in brief: as §1
[18] = system: Plasmodium berghei; assay: Antimalarial activity against Plasmodium berghei ANKA infected in Swiss mouse assessed as parasitaemia at 10 mg/kg, ip administered once daily for 5 days measured on 11 days post infection by flow cytometry (reference value: 44%); format: functional; method in brief: as §1
[19] = system: Plasmodium berghei; assay: Antimalarial activity against Plasmodium berghei ANKA infected in Swiss mouse assessed as parasitaemia at 10 mg/kg, ip administered once daily for 5 days measured on 7 days post infection by flow cytometry (reference value: 19%); format: functional; method in brief: as §1
[20] = Toxicity in Swiss mouse infected with Plasmodium berghei ANKA assessed as change in body weight at 10 mg/kg, ip administered once daily for 5 days measured on 7 days post infection (reference value: 89%); format: organism-based; conditions: in vivo, 168 h
[21] = system: Plasmodium berghei; assay: Antimalarial activity against Plasmodium berghei ANKA infected in Swiss mouse assessed as suppression of parasitaemia at 10 mg/kg, ip administered once daily for 5 days measured on 4 days post infection by flow cytometry relative to control; format: functional; method in brief: as §1
[22] = Toxicity in Swiss mouse infected with Plasmodium berghei ANKA assessed as change in body weight at 10 mg/kg, ip administered once daily for 5 days measured on 11 days post infection (reference value: 81%); format: organism-based; conditions: in vivo, 264 h

Compound | IC50 [11] | MIC [12] | IC50 [13] | other results
CC(C)OC(=O)OCOP(=O)(CCCC(=O)N(C)O)OCOC(=O)OC(C)C | – | – | – | Activity [1]: 0.2%; MSD [2]: 15.3 days; Activity [3]: 105%; Activity [4]: 3.7%; Activity [5]: 0.04%; Activity [6]: 104%; Activity [7]: 100%; Activity [8]: 99%; Activity [9]: 16.4%; Activity [10]: 105%
CCOC(=O)[C@@H](N)Cc1ccc(OP(=O)(CCCC(=O)N(C)O)Oc2ccc(C[C@H](N)C(=O)OCC)cc2)cc1 | 0.23 µM | > 50 µM | > 64 µM | –
CC(C)C[C@H](NP(=O)(CCCC(=O)N(C)O)N[C@@H](CC(C)C)C(=O)OC(C)C)C(=O)OC(C)C | 4.97 µM | > 50 µM | > 64 µM | –
CCOC(=O)[C@H](C)NP(=O)(CCCC(=O)N(C)O)N[C@@H](C)C(=O)OCC | 5.06 µM | 20 µM (≈ 7.91 µg/mL) | > 64 µM | –
CCOC(=O)[C@H](CC(C)C)NP(=O)(CCCC(=O)N(C)O)N[C@@H](CC(C)C)C(=O)OCC | 3.91 µM | 50 µM (≈ 24 µg/mL) | > 64 µM | –
CC(C)C[C@H](NP(=O)(CCCC(=O)N(C)O)N[C@@H](CC(C)C)C(=O)OC1CCCCC1)C(=O)OC1CCCCC1 | 4.56 µM | > 50 µM | 7.65 µM | –
CCOC(=O)[C@@H]1CCCN1P(=O)(CCCC(=O)N(C)O)N1CCC[C@H]1C(=O)OCC | 10.2 µM | > 50 µM | > 64 µM | –
CCOC(=O)[C@H](C)NP(=O)(N[C@@H](C)C(=O)OCC)C(CCC(=O)N(C)O)c1ccc(Cl)c(Cl)c1 (stereo not given in full) | > 36.6 µM | > 50 µM | > 64 µM | –
CCOC(=O)[C@H](CCCCN)NP(=O)(CCCC(=O)N(C)O)N[C@@H](CCCCN)C(=O)OCC | 0.96 µM | > 50 µM | > 64 µM | Activity [1]: 17.1%; MSD [2]: 8.7 days; Activity [3]: 79%; Activity [4]: 34.7%; Activity [5]: 30.1%; Activity [6]: 99%; Activity [8]: 0.6%; Activity [10]: 67%
CCOC(=O)[C@@H](NP(=O)(CCCC(=O)N(C)O)N[C@H](C(=O)OCC)[C@@H](C)CC)[C@@H](C)CC | 2 µM | > 50 µM | > 64 µM | –
CCOC(=O)[C@H](Cc1ccccc1)NP(=O)(CCCC(=O)N(C)O)N[C@@H](Cc1ccccc1)C(=O)OCC | 4.71 µM | > 50 µM | > 64 µM | –
CCCCCOC(=O)[C@H](CC(C)C)NP(=O)(CCCC(=O)N(C)O)N[C@@H](CC(C)C)C(=O)OCCCCC | 2.37 µM | > 50 µM | 7.46 µM | –
CC(C)C[C@H](NP(=O)(CCCC(=O)N(C)O)N[C@@H](CC(C)C)C(=O)OCc1ccccc1)C(=O)OCc1ccccc1 | 2.02 µM | > 50 µM | 7.94 µM | –
CCOC(=O)[C@@H](NP(=O)(CCCC(=O)N(C)O)N[C@H](C(=O)OCC)C(C)C)C(C)C | 12.7 µM | > 50 µM | > 64 µM | –
COC(=O)[C@H](CC(C)C)NP(=O)(CCCC(=O)N(C)O)N[C@@H](CC(C)C)C(=O)OC | 1.76 µM | > 50 µM | > 64 µM | –
CCOC(=O)[C@H](Cc1ccc(OP(=O)(Oc2ccc(C[C@H](NC(C)=O)C(=O)OCC)cc2)C(CCC(=O)N(C)O)c2ccc(Cl)c(Cl)c2)cc1)NC(C)=O (stereo not given in full) | > 41.1 µM | > 50 µM | 36.9 µM | –
CCOC(=O)[C@H](Cc1ccc(OP(=O)(CCCC(=O)N(C)O)Oc2ccc(C[C@H](NC(C)=O)C(=O)OCC)cc2)cc1)NC(C)=O | 0.31 µM | > 50 µM | > 64 µM | Activity [1]: 3%; MSD [2]: 12.7 days; Activity [3]: 104%; Activity [4]: 29.2%; Activity [5]: 6.5%; Activity [6]: 102%; Activity [7]: 69%; Activity [8]: 82%; Activity [9]: 32.6%; Activity [10]: 86%
CC(=O)N(CCCP(=O)(OCOC(=O)OC(C)(C)C)OCOC(=O)OC(C)(C)C)OCc1ccc(-c2ccccc2)cc1 | – | – | – | MIC [14]: 5.3 to 21 µM (≈ 3.31 to 13.1 µg/mL)
CCN(CC)CCCC(C)Nc1ccnc2cc(Cl)ccc12 (stereo not given) [CHLOROQUINE] | – | – | – | Activity [15]: 99%; MSD [16]: 14 days; Activity [17]: 0.2%; Activity [18]: 11.9%; Activity [19]: 0.6%; Activity [20]: 101%; Activity [21]: 98.6%; Activity [22]: 101%
